Experimental data: the RNAGym collection of RNA variant scans (doi:10.1126/science.aae0568)
Fewer inactive variants are shown than the library holds.

B1: tRNA (parent)
chain: GUUCCGUUGGCGUAAUGGUAACGCGUCUCCCUCCUAAGGAGAAGACUGCGGGUUCGAGUCCCGUACGGAACG

Variants of: B1
Assay: yeast fitness relative to wild type (ratio to wild type); higher = fitter; tRNA-Arg(CCU), competitive growth, 37 C, YPD
How it was run: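 Gene amplicons from the start population and from each of six end populations were read by 100-nucleotide paired-end sequencing. Those end populations came from pooled Saccharomyces cerevisiae strains carrying tRNA-Arg(CCU) gene variants at the native locus, competed in YPD at 37°C for 24 hours. Fitness relative to wild type was worked out from changes in genotype frequencies. Genotypes needed ≥ 100 starting reads, and estimates < 0.5 were set to 0.5.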

| Variant | yeast fitness |
| --- | --- |
| A37C C49U U54G | ≤ 0.5 |
| C49G U59A | 0.785 |
| C24U C33A A40G | 0.513 |
| C5A G39C G63A | ≤ 0.5 |
| C5U C55A A57C | ≤ 0.5 |
| A14C C33A A37U C62G | ≤ 0.5 |
| U28A G56A C62A | 0.582 |
| G9C A65G | 0.78 |
| U2A C33G G51C C66G G67A A69C | ≤ 0.5 |
| G38A C62U | 0.961 |
| U3C U13A A40C | ≤ 0.5 |
| U16G U26G C29A A57C | ≤ 0.5 |
| U3G G12C A70C | 0.545 |
| G12C C62U | 0.776 |
| G18A U32A | 0.513 |
| U16A A45C G63C U64C C66U | ≤ 0.5 |
| C5U C34U A69U | 0.59 |
| C5A A15G C33A | ≤ 0.5 |
| G9A U32G C49G C55A | ≤ 0.5 |
| C24G C29A A40G G50C | ≤ 0.5 |
| C5U A37C A40C G51A C55A G58A | 0.529 |

| Variant | yeast fitness |
| --- | --- |
| U13A A21C G52A | ≤ 0.5 |
| G23A U35A A65C | ≤ 0.5 |
| C29U C55U C66U | 0.58 |
| C5A U32A A36C A70G | ≤ 0.5 |
| C22A G39C A43U U53C | 0.723 |
| C5G U64C | 0.978 |
| G38C A40C U53C | 0.639 |
| C5U A14G U28C | 0.562 |
| C5U G63A | 0.828 |
| U3C A40U C49A | 0.577 |
| C29U G56A C66U | 0.619 |
| C4U G44C A70C | 0.782 |
| U13A C60G G67A | ≤ 0.5 |
| U3G A15G A21U C24U U35C G38A | ≤ 0.5 |
| G9A G17C G52A C55A | ≤ 0.5 |
| U3A A14U A57U | ≤ 0.5 |
| C5U G10A C34U G68U A69U | 0.505 |
| C34G G67C | 0.604 |
| U8A A15G C27A G67A | ≤ 0.5 |
| C24A G58C C62U | ≤ 0.5 |
| C33G A57U C62U | ≤ 0.5 |

| Variant | yeast fitness |
| --- | --- |
| C22A C24G U53C | ≤ 0.5 |
| U2A C11G A21G A65G | ≤ 0.5 |
| C4G C5U G68A | 0.602 |
| C11U C30U A65U C66G | 0.585 |
| G25A C34G U54A A65U | ≤ 0.5 |
| C5U G25C A42U C62G | ≤ 0.5 |
| A45C | 0.987 |
| U3G C11G G44A G48A | ≤ 0.5 |
| G17A C30U C49U C66U A69C | ≤ 0.5 |
| C30A U35A A42G A43C | ≤ 0.5 |
| G18A G44A C62U | ≤ 0.5 |
| G6C G17A A36U C46A U53C C66A | ≤ 0.5 |
| U13A A69G | 1.07 |
| C27U U28C | 0.903 |
| G9A A45U | 0.86 |
| C5U A40U A45G C46U | 0.986 |
| C30U C33G C46G | ≤ 0.5 |
| G12A U26C G58A | 0.675 |
| G51C G67A | 0.572 |
| C27U U28A U32A C34U A36C G48A C60U | ≤ 0.5 |
| G25C U35A A37U G67A A70G | ≤ 0.5 |

| Variant | yeast fitness |
| --- | --- |
| C4U U7G A37G | 0.536 |
| G44C C61A C62U C66U | ≤ 0.5 |
| A43G U64A | 0.77 |
| C31A A40C | 0.775 |
| G18U A20U | 0.722 |
| G9C U16C C30U U32G | ≤ 0.5 |
| C11G U32C C60G | ≤ 0.5 |
| C5U A15G A20C U26C G41C G67C | 0.593 |
| A40U G48A | 0.826 |
| G6C C24A C46G G52A | 0.695 |
| C4U C11G A45U C61G | 0.518 |
| C4A U16G C22U G23U A42C G50C C66U | ≤ 0.5 |
| C4U G10C A15G A20U A21G C33U U47C A57C | ≤ 0.5 |
| C11A C30A | 0.523 |
| U19C C29A A43C | ≤ 0.5 |
| A20U C22U C46U A57G | ≤ 0.5 |
| G12C C24G C27U A43U A69U | 0.625 |
| G9U C22G A70U | 0.623 |
| U16A U28G G67A | 0.752 |
| A42C U64C | 0.882 |
